Shown are actives, neighbours in structure and some others; about 3.1% of the full set was active somewhere.
KCNQ1 act: potentiators or activators of KCNQ1 channel, primary screen, cell-based, thallium flux, high-throughput | Potassium voltage-gated channel subfamily KQT member 1 (Homo sapiens), P51787 | CHO-K1 KCNQ1, thallium flux FluxOR fluorescence; hits give high values | B-score at 10 µM | 310,000 compounds, 0.35% hits | AID 2648, 2010;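 active = fluorescence ratio B-score, a plate-corrected score, at least three library SD, with initial intensity B-score within 5 SD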
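Test system: CHO-K1 cells stably expressing KCNQ1 / Medium: assay buffer / Also added: depolarizing K+/Tl+ stimulus, K2SO4 and Tl2SO4 each 12.5 mM in 5x stock / Incubation: 90 min dye loading and 20 min compound exposure, both at room temperature / Signal: thallium influx via FluxOR fluorescence, kinetic imaging / Evaluation: B score of baseline-normalized fluorescence ratio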
KCNQ1 block: inhibitors of human KCNQ1 channel, primary screen, cell-based, thallium flux, high-throughput | Potassium voltage-gated channel subfamily KQT member 1 (Homo sapiens), P51787 | 310,000 compounds, 1.3% hits | AID 2642, 2010 | CHO-K1 KCNQ1, FluxOR thallium flux fluorescence; hits give high values | B-score at 10 µM;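 active = compounds whose thallium flux B-score, printed positive for inhibition, exceeds three library SD while starting fluorescence stays within three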;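 also: channel opened by potassium depolarization with thallium stimulus after 20 min compound exposure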
KCNK3 inh: human KCNK3 channel inhibitors, primary screen, CHO cells, FluxOR thallium flux, B-score | FluxOR fluorescence; hits give low values | B-score at 10 µM | 340,000 compounds, 0.84% hits | AID 602410, 2012;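 active = B-score under library mean minus 4 SD, starting fluorescence ratio at most library mean plus 5 SD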;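 also: more negative B-score means stronger inhibition of thallium flux through KCNK3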
KCNK9 inh: KCNK9 potassium channel inhibitors, primary screen, HEK293 cells, thallium flux; Potassium channel subfamily K member 9 (Homo sapiens), Q9NPC2; 310,000 compounds, 1.2% hits; AID 488922, 2010; B-score at 10 µM; FluxOR thallium flux fluorescence; hits give low values;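 active = ratio B-score over 3 SD below the library mean, with starting fluorescence within 5 SD of its mean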;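 also: negative B-score means less thallium flux so channel inhibition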
hERG rescue: hERG rescue from dofetilide block, primary screen, cell-based, CHO-hERG, FluxOR thallium flux, dofetilide IC70. Voltage-gated inwardly rectifying potassium channel KCNH2 (Homo sapiens), Q12809. dofetilide IC70 present. activation (rescue from dofetilide block), less the hit threshold, % at 10 µM. 310,000 compounds, 0.51% hits;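 active = activation above the mean of controls blocked by dofetilide plus 5 SD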;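 also: thallium influx through hERG after potassium depolarization seen as dye fluorescence rise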
* hit, by the source's call.

Screening O=C(NC(=S)Nc1ccccc1C(=O)O)c1cncc(Br)c1 returned KCNQ1 act inactive, KCNQ1 block inactive, KCNK3 inh inactive, KCNK9 inh inactive and hERG rescue -3.
Cc1ccc(C(=O)Nc2cccc(O)c2)cc1S(=O)(=O)N1CCCCCC1 was read as KCNQ1 act inactive, KCNQ1 block inactive, KCNK3 inh inactive, KCNK9 inh inactive and hERG rescue -5.
CC(C)CCN1CCN(Cc2nc(-c3ccc(F)cc3)cs2)CC1CCO (configuration not stated) was read as KCNQ1 act inactive, KCNQ1 block inactive, KCNK3 inh inactive, KCNK9 inh inactive and hERG rescue 7.1*.
For CCC(C)(C)n1nnnc1C(c1ccccc1)N1CCN(C2CCCC2)CC1 (configuration not stated) the results were KCNQ1 act inactive, KCNQ1 block inactive, KCNK3 inh inactive, KCNK9 inh inactive and hERG rescue -8.
For Cc1cc(NC(=O)COC(=O)Cn2c(C)csc2=O)ccc1Br the results were KCNQ1 act inactive, KCNQ1 block 6*, KCNK3 inh inactive, KCNK9 inh inactive and hERG rescue -9.
CCN(CC)c1ccc2nc3ccc(N)cc3[n+](-c3ccccc3)c2c1 was read as KCNK3 inh -9.2*.
Screening CCOCCCNC(=O)c1cn(CC)c2ccc(S(=O)(=O)N(C)C3CCCCC3)cc2c1=O returned KCNQ1 act inactive, KCNQ1 block 7*, KCNK3 inh inactive, KCNK9 inh inactive and hERG rescue -16.
For c1ccc(CN2CCN(c3nc(-c4ccccn4)nc4ccccc34)CC2)cc1 the results were KCNQ1 act inactive, KCNQ1 block inactive, KCNK3 inh inactive, KCNK9 inh inactive and hERG rescue -6.
For CCN(CC)S(=O)(=O)c1cccc(C(=O)N[C@H](C(=O)NNC(=O)c2ccccc2)C(C)C)c1 the results were KCNQ1 act 33*, KCNQ1 block inactive, KCNK3 inh inactive, KCNK9 inh inactive and hERG rescue 7.9*.
`Cc1ccccc1CN1C(=O)/C(=C\c2ccc(C(=O)NCCN3CCOCC3)cc2)Sc2ccccc21` gave KCNQ1 act inactive, KCNQ1 block inactive, KCNK3 inh inactive, KCNK9 inh inactive and hERG rescue -13.
CCC(=O)NC1=C(Cl)C(=O)C(NC(=O)CC)=C(Cl)C1=O was read as KCNK3 inh -11*.
Cc1ccc(NC(=O)C2CC(=O)Nc3ncnn32)c(C)c1 (configuration not stated) was read as KCNQ1 act inactive, KCNQ1 block inactive, KCNK3 inh inactive, KCNK9 inh inactive and hERG rescue -8.
Cc1ccc(C(=O)Nc2ccccc2N2CCCCC2)o1 was read as KCNQ1 act inactive, KCNQ1 block inactive, KCNK3 inh inactive, KCNK9 inh inactive and hERG rescue -11.
CCOc1ccc(C(=O)CC(C(=O)O)N2CCCCC2)cc1 (configuration not stated) was read as KCNK3 inh inactive.
For Clc1ccc(Nc2ccc(-n3ccnc3)nn2)cc1Cl the results were KCNQ1 act inactive, KCNQ1 block inactive, KCNK3 inh inactive, KCNK9 inh inactive and hERG rescue -10.
`c1ccc(-c2nnnn2-c2ccccn2)cc1` gave KCNK3 inh inactive.
`ON/C=N/C(=S)Nc1ncc(C(F)(F)F)cc1Cl` gave KCNQ1 act 20*, KCNQ1 block inactive, KCNK3 inh inactive, KCNK9 inh inactive and hERG rescue 14*.
Screening O=C(Nc1ccc(Cl)cc1)c1cccs1 returned KCNQ1 act inactive, KCNQ1 block inactive, KCNK3 inh inactive, KCNK9 inh -7.2* and hERG rescue -14.
